ChEMBL document CHEMBL4261513, “Dichloro-naphthoquinone as a non-classical inhibitor of the mycobacterial carbonic anhydrase Rv3588c” (Medchemcomm, 2017)

Columns and labels:
[1] = molecular target: Carbonic anhydrase 2 (Homo sapiens) (UniProt P00918); assay: Inhibition of recombinant human carbonic anhydrase 2 expressed in Escherichia coli BL21 (DE3) assessed as enzyme residual activity at 25 uM measured for 10 secs by m-cresol purple staining based stopped-flow CO2 hydration assay relative to control
Summary of the method: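 Codon-optimised synthetic human CA II gene expressed in bacteria. Activity measured by stopped-flow CO2 hydration, monitoring m-cresol purple absorbance. Sample buffer was 100 mM Na2SO4, 25 mM TAPS pH 8.5, 5 μM protein with compound, mixed 1:1 with CO2-saturated water. Initial rates over the first 10 s, from at least five traces per compound.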

Carbonic anhydrase 2 = molecular target: T1, Carbonic anhydrase 2 (Mycobacterium tuberculosis, UniProt P9WPJ9); assay: (§1) Inhibition of recombinant Mycobacterium tuberculosis N-terminal Hi-tagged Rv3588c expressed in Escherichia coli BL21-Al cells measured for 10 secs by m-cresol purple staining based stopped-flow CO2 hydration assay
T1 sequence (P9WPJ9 whole entry): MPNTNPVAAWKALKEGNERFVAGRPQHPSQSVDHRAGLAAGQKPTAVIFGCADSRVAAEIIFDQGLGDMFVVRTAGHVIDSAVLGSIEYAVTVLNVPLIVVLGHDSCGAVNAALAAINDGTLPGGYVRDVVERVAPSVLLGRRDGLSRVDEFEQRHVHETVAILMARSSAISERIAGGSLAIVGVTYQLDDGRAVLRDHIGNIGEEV
Summary of the method: (§2)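 His-tagged Rv3588c in stopped-flow CO2 hydration with m-cresol purple read-out, in 100 mM Na2SO4, 25 mM TAPS pH 8.5 against CO2-saturated water. Five compound concentrations, starting from […]. Initial rates taken over the first 10 s. Dose-response data fitted to a curve.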

[2] = molecular target: T2, Carbonic anhydrase 2 (Mycobacterium tuberculosis) (UniProt P9WPJ9); assay: as §1; summary of the method: as §2
T2 sequence (whole entry): T1 sequence (P9WPJ9 whole entry)

[3] = molecular target: T3, Beta-carbonic anhydrase 1 (Mycobacterium tuberculosis) (UniProt P9WPJ7); assay: Inhibition of recombinant Mycobacterium tuberculosis Rv1284 expressed in Escherichia coli BL21-Al cells assessed as enzyme residual activity at 25 uM measured for 10 secs by m-cresol purple staining based stopped-flow CO2 hydration assay relative to control
T3 sequence (whole entry): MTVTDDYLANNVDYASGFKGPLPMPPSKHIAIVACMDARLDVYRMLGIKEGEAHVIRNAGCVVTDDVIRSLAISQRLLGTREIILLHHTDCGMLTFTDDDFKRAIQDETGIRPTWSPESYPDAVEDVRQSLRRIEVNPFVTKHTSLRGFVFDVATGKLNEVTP
Summary of the method: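 Untagged Rv1284, purified by QA52 anion exchange at pH 8.0 and SP-Sepharose cation exchange at pH 4.5, and dialysed into 100 mM NaCl, 20 mM HEPES pH 7.5. Stopped-flow CO2 hydration with m-cresol purple read-out. Sample buffer was 100 mM Na2SO4, 25 mM TAPS pH 8.5, 5 μM enzyme plus compound, mixed 1:1 with CO2-saturated water. Initial rates from the first 10 s, at least five traces.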

[4] = molecular target: T2, Carbonic anhydrase 2 (Mycobacterium tuberculosis); assay: Inhibition of recombinant Mycobacterium tuberculosis N-terminal Hi-tagged Rv3588c expressed in Escherichia coli BL21-Al cells assessed as enzyme residual activity at 25 uM measured for 10 secs by m-cresol purple staining based stopped-flow CO2 hydration assay relative to control
Summary of the method: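 Rv3588c with an N-terminal His tag, purified by QA52 anion exchange and then Ni-NTA at pH 8.0, and dialysed into 100 mM NaCl, 20 mM HEPES pH 7.5. Stopped-flow CO2 hydration followed by m-cresol purple absorbance. Sample buffer was 100 mM Na2SO4, 25 mM TAPS pH 8.5, 5 μM protein plus compound, mixed 1:1 with CO2-saturated water. Initial rates over the first 10 s, at least five traces each.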

[5] = molecular target: T3, Beta-carbonic anhydrase 1 (Mycobacterium tuberculosis); assay: Binding affinity to recombinant Mycobacterium tuberculosis Rv1284 expressed in Escherichia coli BL21-Al cells assessed as change in melting temperature by SYPRO Orange dye based differential scanning fluorimetric method

For `O=C1C(Cl)=C(Cl)C(=O)c2ccccc21` [Dichlon], the Activity [1] was 96.8%, the IC50 (Carbonic anhydrase 2) was 1200 nM and the Imax [2] was 84%. For the same molecule, the Activity [3] was 81.5%, the Activity [4] was 16.1% and the deltaTm [5] was -10.2 K.
`O=C1C=C(Br)C(=O)c2ccccc21` showed an Activity [1] of 109%, an Activity [3] of 72.2% and an Activity [4] of 68.1%. For the same molecule, the deltaTm [5] was -10.1 K.
For `O=C1C(O)=C([C@H]2CC[C@H](c3ccc(Cl)cc3)CC2)C(=O)c2ccccc21`, the Activity [3] was 83.1%, the Activity [4] was 80.7% and the deltaTm [5] was -0.5 K.
In the case of `CN(C)CCCNC1=C(Cl)C(=O)c2ccccc2C1=O`, the Activity [3] is reported as 79.4%, the Activity [4] is reported as 110% and the deltaTm [5] is reported as -0.9 K.
With `O=C1C=CC(=O)c2ccccc21` the Activity [3] was 76.6%, the Activity [4] was 94.8% and the deltaTm [5] was -8.8 K.
In the case of `COCCNC1=C(Cl)C(=O)c2ccccc2C1=O`, the Activity [3] is reported as 67.2%, the Activity [4] is reported as 98.8% and the deltaTm [5] is reported as -1.5 K.
`O=C1C(Cl)=C(NCc2ccccc2)C(=O)c2ccccc21` was tested, and the Activity [3] was 96.5%, the Activity [4] was 99.1% and the deltaTm [5] was -2.5 K.
`O=C1C2=C(C(=O)c3ccccc31)S(=O)(=O)C=CN2` was tested, and the Activity [3] was 74.6%, the Activity [4] was 78.3% and the deltaTm [5] was -1.1 K.
Work on `COC1=CC(=O)c2ccccc2C1=O` [2-Methoxy-1,4-naphthoquinone] yielded an Activity [1] of 104%, an IC50 (Carbonic anhydrase 2) of 2300 nM and an Imax [2] of 40%. For the same molecule, the Activity [3] was 62.3%, the Activity [4] was 84.5% and the deltaTm [5] was -0.5 K.
Work on `O=C1C2=C(C(=O)c3ccccc31)S(=O)(=O)CCN2` yielded an Activity [3] of 79.5%, an Activity [4] of 80.6% and a deltaTm [5] of -0.4 K.
Molecule `CCN(CC)CCCNC1=C(Cl)C(=O)c2ccccc2C1=O` has an Activity [3] of 68.5%, an Activity [4] of 93.8% and a deltaTm [5] of -0.6 K.
In the case of `O=C1C(Cl)=C(NCCc2ccccc2)C(=O)c2ccccc21`, the Activity [3] is reported as 110%, the Activity [4] is reported as 93.2% and the deltaTm [5] is reported as -0.7 K.
Work on `Clc1cc2ccccc2cc1Cl` yielded an Activity [3] of 80.3%, an Activity [4] of 82.8% and a deltaTm [5] of 1.3 K.
In the case of `COC1=CC(=O)C=C(CO)C1=O`, the Activity [3] is reported as 101%, the Activity [4] is reported as 104% and the deltaTm [5] is reported as 0.1 K.
With `CC(C)CCNC1=C(Cl)C(=O)c2ccccc2C1=O` the Activity [3] was 103%, the Activity [4] was 103% and the deltaTm [5] was -1.5 K.
